Results as given in ChEMBL document CHEMBL1125819, “Novel benzamides as selective and potent gastrokinetic agents. 2. Synthesis and structure-activity relationships of 4-amino-5-chloro-2-ethoxy-N-[[4-(4-fluorobenzyl)-2- morpholinyl]methyl] benzamide citrate (AS-4370) and related compounds” (J Med Chem, 1991).

Legend:
[1] = biological target: Serotonin 1 (5-HT1) receptor (Rattus norvegicus, UniProt P28564+P30940+P19327+P28565); assay: Inhibitory activity against 5-hydroxytryptamine 1 receptor by 3H ligand binding experiments.; type: protein assay
In short: (§1)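 Competition binding on rat brain synaptic membranes at 10 mg wet tissue per assay, with compounds at 0.01–1000 μM. Radioligand and tissue: S1, [3H]serotonin, frontal cortex; S2, [3H]spiperone, frontal cortex; α1, [3H]WB-4101, whole brain; α2, [3H]clonidine, whole brain. Assays ended by rapid filtration and scintillation counting. IC50 was derived by probit analysis.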

[2] = system: Rattus norvegicus; assay: Gastric emptying of phenol red semisolid meal in rats at dose of 2.0 mg/kg, administered perorally.; type: functional; details: route oral
[3] = system: Canis familiaris; assay: Compound was tested for anti-apomorphine effect in 2 dogs and the vomiting frequency expressed at a dose of 1.0 mg/kg perorally.; type: functional, Canis lupus familiaris; details: route oral
In short: (§2)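 Dogs received oral test article, then were challenged with apomorphine, and vomiting frequency was counted; saline controls were run. ED50 with 95% confidence limits was derived by probit analysis. Significance versus control was tested by Student's t test.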

[4] = biological target: T1, Adrenergic receptor alpha-1 (Rattus norvegicus, UniProt P15823+P23944+P43140); assay: Inhibitory activity against Alpha-1 adrenergic receptor by 3H ligand binding experiments.; type: protein assay; in short: as §1
T1 sequence (P15823 whole entry): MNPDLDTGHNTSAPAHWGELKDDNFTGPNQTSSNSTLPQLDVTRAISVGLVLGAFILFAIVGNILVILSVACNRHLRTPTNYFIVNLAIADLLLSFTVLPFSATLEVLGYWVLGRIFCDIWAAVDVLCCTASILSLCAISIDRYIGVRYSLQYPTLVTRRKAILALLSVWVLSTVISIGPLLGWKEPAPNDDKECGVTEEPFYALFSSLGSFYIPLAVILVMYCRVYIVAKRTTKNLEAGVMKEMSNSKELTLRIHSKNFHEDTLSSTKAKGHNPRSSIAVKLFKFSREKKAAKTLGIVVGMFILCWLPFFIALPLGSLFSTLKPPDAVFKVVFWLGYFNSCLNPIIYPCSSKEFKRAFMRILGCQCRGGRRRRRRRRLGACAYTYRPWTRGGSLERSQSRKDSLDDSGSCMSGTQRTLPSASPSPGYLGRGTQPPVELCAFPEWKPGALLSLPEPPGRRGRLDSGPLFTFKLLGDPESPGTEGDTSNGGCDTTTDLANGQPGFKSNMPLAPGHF
T1 sequence (P23944 whole entry): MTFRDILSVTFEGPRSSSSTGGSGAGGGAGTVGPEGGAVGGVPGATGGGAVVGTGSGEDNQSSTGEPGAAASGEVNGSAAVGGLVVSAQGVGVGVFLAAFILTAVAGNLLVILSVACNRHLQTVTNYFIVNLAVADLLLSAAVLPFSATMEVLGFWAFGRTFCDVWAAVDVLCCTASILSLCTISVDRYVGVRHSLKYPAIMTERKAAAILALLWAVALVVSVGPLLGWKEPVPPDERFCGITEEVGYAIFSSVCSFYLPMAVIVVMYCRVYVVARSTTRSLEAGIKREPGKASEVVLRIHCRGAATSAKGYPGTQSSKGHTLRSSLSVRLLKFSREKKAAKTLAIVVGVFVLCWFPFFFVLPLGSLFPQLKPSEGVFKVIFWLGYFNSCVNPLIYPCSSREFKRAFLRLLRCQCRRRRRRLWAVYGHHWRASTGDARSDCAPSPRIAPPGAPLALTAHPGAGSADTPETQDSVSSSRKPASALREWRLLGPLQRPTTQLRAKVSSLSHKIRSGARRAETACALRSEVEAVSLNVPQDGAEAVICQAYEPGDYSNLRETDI
T1 sequence (P43140 whole entry): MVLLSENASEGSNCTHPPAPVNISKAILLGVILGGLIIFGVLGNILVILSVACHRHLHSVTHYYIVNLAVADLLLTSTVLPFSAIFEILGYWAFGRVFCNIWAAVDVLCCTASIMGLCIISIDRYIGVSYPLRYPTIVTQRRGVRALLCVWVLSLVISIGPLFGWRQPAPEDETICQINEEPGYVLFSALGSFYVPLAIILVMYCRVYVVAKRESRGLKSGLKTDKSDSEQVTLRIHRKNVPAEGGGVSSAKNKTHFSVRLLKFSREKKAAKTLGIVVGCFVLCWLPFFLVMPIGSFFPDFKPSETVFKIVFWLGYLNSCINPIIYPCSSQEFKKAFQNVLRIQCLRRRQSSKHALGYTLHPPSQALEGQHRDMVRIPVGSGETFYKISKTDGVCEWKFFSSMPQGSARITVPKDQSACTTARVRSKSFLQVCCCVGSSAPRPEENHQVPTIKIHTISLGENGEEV

[5] = species on record: Canis familiaris; assay: Effective dose required to inhibit 50% of apomorphine effect; type: functional; details: Canis lupus familiaris; in short: as §2
[6] = biological target: Serotonin 2 (5-HT2) receptor (Rattus norvegicus, UniProt P30994+P08909+P14842); assay: Inhibitory activity against 5-hydroxytryptamine 2 receptor by 3H ligand binding experiments.; type: protein assay
[7] = system: Canis familiaris; assay: Compound was tested for anti-apomorphine effect in 8 dogs and the vomiting frequency expressed at a dose of 10.0 mg/kg perorally.; type: functional, Canis lupus familiaris; details: route oral; in short: as §2
[8] = system: Canis familiaris; assay: Compound was tested for anti-apomorphine effect in 8 dogs and the vomiting frequency expressed at a dose of 1.0 mg/kg perorally.; type: functional, Canis lupus familiaris; details: route oral; in short: as §2
[9] = biological target: D(2) dopamine receptor (Rattus norvegicus, UniProt P61169); assay: Inhibitory activity against dopamine receptor D2 by 3H ligand binding experiments.
In short: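 Competition binding used rat striatal synaptic membranes (10 mg wet tissue per assay) with [3H]spiperone. Test compounds spanned 0.01–1000 μM. Assays were started by adding tissue and stopped by rapid glass-fibre filtration with ice-cold buffer washes. Filters were solubilised and radioactivity counted.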

[10] = biological target: T2, Adrenergic receptor alpha-2 (Rattus norvegicus, UniProt P22086+P19328+P22909); assay: Inhibitory activity against alpha-2 adrenergic receptor by 3H ligand binding experiments.; type: protein assay
T2 sequence (P22086 whole entry): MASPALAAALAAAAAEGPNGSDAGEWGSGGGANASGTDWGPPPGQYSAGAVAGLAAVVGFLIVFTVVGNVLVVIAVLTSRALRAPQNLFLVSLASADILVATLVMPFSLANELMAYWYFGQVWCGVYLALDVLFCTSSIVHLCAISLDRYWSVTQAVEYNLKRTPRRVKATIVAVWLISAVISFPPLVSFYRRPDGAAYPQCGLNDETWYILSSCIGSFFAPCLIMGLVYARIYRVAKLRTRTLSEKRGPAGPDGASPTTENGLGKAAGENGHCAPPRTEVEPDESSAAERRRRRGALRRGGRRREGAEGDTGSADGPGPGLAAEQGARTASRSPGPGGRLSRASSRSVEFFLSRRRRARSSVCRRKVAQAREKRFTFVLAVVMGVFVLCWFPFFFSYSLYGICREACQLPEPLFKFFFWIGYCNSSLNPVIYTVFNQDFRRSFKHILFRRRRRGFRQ
T2 sequence (P19328 whole entry): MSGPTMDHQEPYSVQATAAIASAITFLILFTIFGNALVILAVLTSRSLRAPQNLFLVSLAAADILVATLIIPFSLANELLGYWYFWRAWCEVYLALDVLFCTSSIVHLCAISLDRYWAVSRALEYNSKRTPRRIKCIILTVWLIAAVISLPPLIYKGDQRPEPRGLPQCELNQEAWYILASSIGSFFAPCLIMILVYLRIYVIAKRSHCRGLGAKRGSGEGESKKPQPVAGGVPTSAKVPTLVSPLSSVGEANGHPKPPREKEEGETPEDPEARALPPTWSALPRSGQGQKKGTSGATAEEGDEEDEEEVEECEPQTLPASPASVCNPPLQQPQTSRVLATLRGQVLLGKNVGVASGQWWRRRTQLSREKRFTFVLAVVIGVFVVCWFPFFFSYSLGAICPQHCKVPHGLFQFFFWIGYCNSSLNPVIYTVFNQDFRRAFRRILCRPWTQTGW
T2 sequence (P22909 whole entry): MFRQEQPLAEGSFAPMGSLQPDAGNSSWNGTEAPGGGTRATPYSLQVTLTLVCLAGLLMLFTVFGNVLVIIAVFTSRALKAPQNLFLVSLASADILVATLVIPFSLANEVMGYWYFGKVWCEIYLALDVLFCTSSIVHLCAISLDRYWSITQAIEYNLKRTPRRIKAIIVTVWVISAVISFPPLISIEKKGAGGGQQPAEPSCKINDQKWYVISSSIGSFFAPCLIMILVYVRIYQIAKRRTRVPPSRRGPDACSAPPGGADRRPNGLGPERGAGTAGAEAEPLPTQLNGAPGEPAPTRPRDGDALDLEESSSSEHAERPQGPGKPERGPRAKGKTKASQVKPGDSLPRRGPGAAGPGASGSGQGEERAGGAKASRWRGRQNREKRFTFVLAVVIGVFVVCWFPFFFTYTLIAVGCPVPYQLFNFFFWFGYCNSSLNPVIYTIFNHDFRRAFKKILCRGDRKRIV

[11] = system: Canis familiaris; assay: Compound was tested for anti-apomorphine effect in 3 dogs and the vomiting frequency expressed at a dose of 1.0 mg/kg perorally.; type: functional, Canis lupus familiaris; details: route oral; in short: as §2
[12] = species on record: Canis familiaris; assay: Effective dose required to inhibit 50% of apomorphine effect(95% confidence limits); type: functional; details: Canis lupus familiaris
In short: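 Dogs were given the test drug orally, with saline controls, and then challenged with apomorphine. Vomiting frequency was counted in groups of 2–8 dogs per dose. ED50 and its 95% confidence limits were obtained by probit analysis. Significance against controls used Student's t test.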

[13] = system: Canis familiaris; assay: Compound was tested for anti-apomorphine effect in 3 dogs and the vomiting frequency expressed at a dose of 0.5 mg/kg perorally.; type: functional, Canis lupus familiaris; details: route oral; in short: as §2
[14] = system: Canis familiaris; assay: Compound was tested for anti-apomorphine effect in 3 dogs and the vomiting frequency expressed at a dose of 0.2 mg/kg perorally.; type: functional, Canis lupus familiaris; details: route oral; in short: as §2
[15] = system: Canis familiaris; assay: Compound was tested for anti-apomorphine effect in 3 dogs and the vomiting frequency expressed at a dose of 2.0 mg/kg perorally.; type: functional, Canis lupus familiaris; details: route oral; in short: as §2

D(2) dopamine receptor, sequence (P61169 whole entry): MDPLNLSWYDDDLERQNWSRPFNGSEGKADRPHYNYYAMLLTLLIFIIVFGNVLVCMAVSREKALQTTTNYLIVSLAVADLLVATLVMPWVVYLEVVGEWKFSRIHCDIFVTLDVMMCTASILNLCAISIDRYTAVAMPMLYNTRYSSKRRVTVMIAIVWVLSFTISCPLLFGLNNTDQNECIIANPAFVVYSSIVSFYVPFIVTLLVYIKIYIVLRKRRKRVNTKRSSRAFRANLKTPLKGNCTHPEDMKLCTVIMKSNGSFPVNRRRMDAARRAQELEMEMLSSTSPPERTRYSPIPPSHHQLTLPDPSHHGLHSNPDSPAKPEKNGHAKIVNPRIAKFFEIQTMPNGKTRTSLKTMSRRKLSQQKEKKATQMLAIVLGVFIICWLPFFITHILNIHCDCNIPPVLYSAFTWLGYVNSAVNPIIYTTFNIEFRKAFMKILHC

In the case of COc1cc(N)c(Cl)cc1C(=O)NC1CCN(CCCOc2ccc(F)cc2)CC1OC (configuration not stated) [CISAPRIDE], the IC50 [1] is reported as 4.47 µM, the GE [2] is reported as 47% and the Vomiting frequency [3] is reported as 6. For the same compound, the IC50 [4] was 0.11 µM and the ED50 [5] was over 1 mg/kg.

CCOc1cc(N)c(Cl)cc1C(=O)NCC1CN(Cc2ccc(F)cc2)CCO1.O=C(O)CC(O)(CC(=O)O)C(=O)O (configuration not stated) [MOSAPRIDE CITRATE] gave an IC50 [1] of over 100 µM, an IC50 [6] of over 100 µM and an IC50 [4] of over 100 µM. It also gave a Vomiting frequency [7] of 6.3, a Vomiting frequency [8] of 6.4 and an IC50 [9] of over 100 µM. For the same compound, the IC50 [10] was over 10 µM and the ED50 [5] was over 10 mg/kg.

With CCN(CC)CCNC(=O)c1cc(Cl)c(N)cc1OC [METOCLOPRAMIDE] the Vomiting frequency [11] was 1.3, the IC50 [1] was 7.8 µM and the ED50 [12] was 0.45 mg/kg. For the same compound, the GE [2] was 21%, the IC50 [4] was 32.8 µM and the Vomiting frequency [13] was 4. For the same compound, the Vomiting frequency [14] was 7.7, the Vomiting frequency [15] was 0.3 and the IC50 [10] was 7.7 µM.
